Experimental data reported in ChEMBL document CHEMBL3853294, “Design, synthesis and biological evaluation of novel HSP70 inhibitors: N, N'-disubstituted thiourea derivatives” (Eur J Med Chem, 2016).

How the values were obtained:
[1] = biological target: Chaperone protein DnaK (Escherichia coli) (UniProt P0A6Y8); assay: Inhibition of Escherichia coli DnaK ATPase activity incubated on shaker for 10 mins followed by 30 mins incubation by malachite green reagent based colorimetric assay
[2] = biological target: Chaperone protein DnaK (Escherichia coli) (UniProt P0A6Y8); assay: Inhibition of Escherichia coli DnaK ATPase activity at 200 uM incubated on shaker for 10 mins followed by 30 mins incubation by malachite green reagent based colorimetric assay
[3] = Growth inhibition of human BT/LapR1.0 cells at 10 uM after 72 hrs by cell titer-glo based luminescence assay; settings: read-out: GI
In short: (§1)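 Cells were trypsinised and seeded at 5000 cells/well, then cultured 24 h at 37 °C. Compound was added at 10 µM, alone or with 1 µM lapatinib, and incubated 72 h at 37 °C. CellTiter-Glo reagent was added at a volume equal to the medium, followed by 3 min shaking and 10 min at room temperature. Luminescence (ATP) was read and normalised to the blank control group.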

Homo sapiens [4] = organism: Homo sapiens; assay: Inhibition of HSP70 in human BT/LapR1.0 cells assessed as potentiation of 1 uM of lapatinib-induced growth inhibition after 72 hrs by measuring coefficient of drug interaction by cell titer-glo based luminescence assay
[5] = Growth inhibition of human BT474 cells at 10 uM after 72 hrs by cell titer-glo based luminescence assay; parameters: species or system BT-474; settings: read-out: GI
In short: as §1

Homo sapiens [6] = organism: Homo sapiens; assay: Inhibition of HSP70 in human BT/LapR1.0 cells assessed as potentiation of 1 uM of lapatinib-induced growth inhibition at 10 uM after 72 hrs by cell titer-glo based luminescence assay
In short: as §1

BT-474 [7] = assay: Potentiation of lapatinib-induced growth inhibition of human BT474 cells at 10 uM after 72 hrs by cell titer-glo based luminescence assay; assay type: functional; settings: BT-474, 72 h, read-out: GI
In short: as §1

BT-474 [8] = assay: Potentiation of lapatinib-induced growth inhibition of human BT474 cells assessed as coefficient of drug interaction after 72 hrs by cell titer-glo based luminescence assay; assay type: functional

COc1ccc(-c2nc(-c3cc(C(F)(F)F)cc(C(F)(F)F)c3)n(Cc3ccc(C(N)=O)cc3)c2-c2ccc(OC)cc2)cc1
inhibition [1]: Dose-dependent effect | inhibition [2]: 53%

N#Cc1ccc(COC[C@H]2O[C@@H](n3c(NCc4ccc(Cl)c(Cl)c4)nc4c(N)ncnc43)[C@H](O)[C@@H]2O)cc1
inhibition [1]: Dose-dependent effect | inhibition [2]: 43%

CNC(=S)NC(CC(C)C)NC(=O)/C=C/c1cc(OC)c(OC)c(OC)c1 (stereo unspecified)
inhibition at 72 h, 10 µM [3]: 13% | Activity (Homo sapiens [4]): < 1 | inhibition [2]: < 20% | inhibition at 72 h, 10 µM [5]: 10.5% | growth inhibition (GI) (Homo sapiens [6]): 30.9% | inhibition of growth at 10 µM (BT-474 [7]): 79.8% | Activity (BT-474 [8]): <1
